Drawing on ChEMBL document CHEMBL4024789, “Neutral Porphyrin Derivative Exerts Anticancer Activity by Targeting Cellular Topoisomerase I (Top1) and Promotes Apoptotic Cell Death without Stabilizing Top1-DNA Cleavage Complexes” (J Med Chem, 2018), this text covers EC50 and Activity for 11 compounds.

Activity calls are given as the source filed them. The rule behind the calls is not given here. Some results are limits rather than exact numbers.

Test [1] addresses T1, DNA topoisomerase 1 (Homo sapiens, UniProt P11387).
T1 sequence (P11387 whole entry): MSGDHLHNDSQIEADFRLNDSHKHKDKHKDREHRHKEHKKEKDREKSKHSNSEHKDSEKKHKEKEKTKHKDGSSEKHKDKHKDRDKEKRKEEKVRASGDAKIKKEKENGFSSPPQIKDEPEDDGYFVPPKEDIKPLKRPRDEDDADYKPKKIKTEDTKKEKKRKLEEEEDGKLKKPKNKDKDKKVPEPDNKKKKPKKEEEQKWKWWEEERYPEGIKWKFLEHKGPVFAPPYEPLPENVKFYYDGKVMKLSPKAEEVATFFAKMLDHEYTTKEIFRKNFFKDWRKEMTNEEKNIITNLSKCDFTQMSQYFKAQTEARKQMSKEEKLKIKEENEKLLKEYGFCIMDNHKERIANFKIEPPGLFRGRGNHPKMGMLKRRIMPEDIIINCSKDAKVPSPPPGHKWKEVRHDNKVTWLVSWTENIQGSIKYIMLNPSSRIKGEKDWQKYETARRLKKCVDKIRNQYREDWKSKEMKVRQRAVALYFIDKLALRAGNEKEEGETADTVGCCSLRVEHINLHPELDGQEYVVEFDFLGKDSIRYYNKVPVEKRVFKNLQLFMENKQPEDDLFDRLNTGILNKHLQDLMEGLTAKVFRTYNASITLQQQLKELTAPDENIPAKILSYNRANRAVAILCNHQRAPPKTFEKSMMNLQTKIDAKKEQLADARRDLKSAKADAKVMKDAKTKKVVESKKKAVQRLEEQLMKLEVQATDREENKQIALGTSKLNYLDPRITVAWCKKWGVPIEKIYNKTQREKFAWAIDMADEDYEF
In words: Inhibition of recombinant human topoisomerase-1 expressed in baculovirus infected sf9 cells using supercoiled pBS SK(+) DNA as substrate after 15 mins by ethidium bromide staining based agarose gel electrophoresis method. The essentials:
(§1)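 Relaxation assay: 90 fmol supercoiled pBS (SK+) DNA with 30 fmol recombinant Top1 (Sf-9/baculovirus). Compound either preincubated with Top1 for 5 min before DNA addition, or added simultaneously with DNA; then 37 °C for 15 min. Vehicle 2% DMSO. Read on 1% agarose gel. EC50 from mean ± SD of three experiments.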

Test [2] has as its target T1, DNA topoisomerase 1. In words: Inhibition of recombinant human topoisomerase-1 expressed in baculovirus infected sf9 cells using supercoiled pBS SK(+) DNA as substrate preincubated for 5 mins followed by substrate addition measured after 15 mins by ethidium bromide staining based agarose gel electrophoresis method. The essentials:
as §1

Test [3] concerns Bacteria. In words: Induction of relaxed pBluescript SK(+) DNA intercalation (unknown origin) assessed as negative supercoiling at 300 uM after 15 mins by agarose gel electrophoresis method. The method, boiled down: (§2)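 Top1 unwinding assay: excess Top1 first relaxes 50 fmol supercoiled pBS (SK+) DNA, then the relaxed DNA is incubated with compound at 50, 100 or 300 μM (m-AMSA and etoposide as references). Negative supercoiling read on agarose gel.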

Test [4] has as its system Bacteria. In words: Induction of relaxed pBluescript SK(+) DNA intercalation (unknown origin) assessed as negative supercoiling at 50 uM after 15 mins by agarose gel electrophoresis method. The essentials: as §2

Take `C1=Cc2nc1c(-c1ccncc1)c1ccc([nH]1)c(-c1ccncc1)c1nc(c(-c3ccncc3)c3ccc([nH]3)c2-c2ccncc2)C=C1`: the EC50 in test [1] and in test [2] was above 50 µM in each case.

In the case of `COc1cc([C@@H]2c3cc4c(cc3[C@@H](O[C@@H]3O[C@@H]5CO[C@@H](C)O[C@H]5[C@H](O)[C@H]3O)[C@H]3COC(=O)[C@H]23)OCO4)cc(OC)c1O`, the result in test [3] was inactive.

Regarding `Brc1ccc(-c2c3nc(c(-c4ccc(Br)cc4)c4ccc([nH]4)c(-c4ccncc4)c4nc(c(-c5ccncc5)c5ccc2[nH]5)C=C4)C=C3)cc1`, the EC50 in test [1] and in test [2] was above 50 µM in each case.

Turning to `O=C(O)c1ccc(-c2c3nc(c(-c4ccc(C(=O)O)cc4)c4ccc([nH]4)c(-c4ccc(C(=O)O)cc4)c4nc(c(-c5ccc(C(=O)O)cc5)c5ccc2[nH]5)C=C4)C=C3)cc1`, the values for the EC50 in test [1] and in test [2] were 2.02 µM and 0.563 µM, respectively.

In the case of `COc1cc(NS(C)(=O)=O)ccc1Nc1c2ccccc2nc2ccccc12`, the result in test [4] was Active.

Take `Brc1ccc(-c2c3nc(c(-c4ccncc4)c4ccc([nH]4)c(-c4ccncc4)c4nc(c(-c5ccncc5)c5ccc2[nH]5)C=C4)C=C3)cc1`: the half-maximal effective concentration (EC50) in test [1] and in test [2] was above 50 µM each time.

For the compound `CN(C)c1ccc(-c2c3nc(c(-c4ccc(N(C)C)cc4)c4ccc([nH]4)c(-c4ccc(N(C)C)cc4)c4nc(c(-c5ccc(C(=O)O)cc5)c5ccc2[nH]5)C=C4)C=C3)cc1`, the EC50 in test [1] is 1.97 µM; in test [2] it was 1.23 µM.

Turning to `Nc1ccc(-c2ccc(-c3c4nc(c(-c5ccc(-c6ccc(N)cc6)cc5)c5ccc([nH]5)c(-c5ccncc5)c5nc(c(-c6ccncc6)c6ccc3[nH]6)C=C5)C=C4)cc2)cc1`, the results for the 50% effective concentration (EC50) in test [1] and in test [2] were 82.8 µM and 63.4 µM, respectively.

As for `C1=Cc2nc1c(-c1ccccc1)c1ccc([nH]1)c(-c1ccccc1)c1nc(c(-c3ccccc3)c3ccc([nH]3)c2-c2ccccc2)C=C1`, the half-maximal effective concentration (EC50) in test [1] and in test [2] was above 50 µM throughout.

Regarding `Brc1ccc(-c2c3nc(c(-c4ccncc4)c4ccc([nH]4)c(-c4ccc(Br)cc4)c4nc(c(-c5ccncc5)c5ccc2[nH]5)C=C4)C=C3)cc1`, the EC50 in test [1] and in test [2] was above 50 µM in each case.

Take `Brc1ccc(-c2c3nc(c(-c4ccc(-c5ccncc5)cc4)c4ccc([nH]4)c(-c4ccc(Br)cc4)c4nc(c(-c5ccc(-c6ccncc6)cc5)c5ccc2[nH]5)C=C4)C=C3)cc1`: the EC50 in test [1] and in test [2] was above 50 µM throughout.

The EC50 is the concentration at which the effect is half-maximal.
